sdo1 growth = sdo1-depleted yeast growth rescue; AID 817; S. cerevisiae sdo1-depleted JHY4D growth rescue, OD600 30 h; stronger effect = higher value; pdr5 snq2 efflux-pump mutant strain; hit rate 0.21% among 140,000; z-score at 10 µM;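 active = z-score above 3 at both the 24 hr and the 30 hr optical density reads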;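 also: z-score against mean and SD of all compound wells on the same plate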
Yeast life ext = yeast lifespan extension; S. cerevisiae growth with nicotinamide, OD615; deaD strain in restrictive glucose medium; hit rate 0.68% among 130,000; AID 775; inhibition of the nicotinamide effect, % at 10 µM;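 active = inhibition above a set limit, placed 3 SD over the median of all compounds, cut at about 26% in these data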;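 also: 0% = nicotinamide-treated wells and 100% = cells grown without nicotinamide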
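Buffer or medium: CSMM-D glucose medium, restrictive; test system: modified budding yeast, DeaD strain; compound: single dose 10 µM compound, 0.25% DMSO; schedule: culture preincubation 4 h, compound exposure 48 h, both 30 °C; detection: optical density (absorbance) at 615 nm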
HMGR II inh = E. faecalis class II HMG-CoA reductase inhibition | purified E. faecalis HMGR, NADPH absorbance 340 nm kinetic | inhibition, % at 10 µM | hit rate 0.41% among 190,000 | AID 1066;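 active = inhibition above a set limit, the median over all tested compounds plus 3 SD, cut at about 9.5% in these data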;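 also: enzyme runs in reverse so mevalonate oxidation gives rising NADPH absorbance; 0% = complete reaction with DMSO and 100% = background rate lacking mevalonate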
Yeast growth inh = chemicals that inhibit yeast BB579 growth in restrictive medium (lifespan-shortening candidates); S. cerevisiae BB579 growth, OD615, 48 h; inhibition, % at 10 µM; hit rate 0.51% among 140,000;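 active = inhibition above a set limit, 3 SD over the mean compound inhibition, cut at about 44% in these data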
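Test system: S. cerevisiae DeaD strain BB579 yeast; Medium: restrictive CSMM-D medium; Compound: one dose, 10 µM compound with 0.25% DMSO; Incubation: 4 h cell preincubation, 48 h compound exposure, 30 °C humidified; Signal: OD at 615 nm; Benchmarks: amphotericin B at 10 µg/mL as positive control.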
* marks the source's active call; other numbers are inactive results; · = no result shown. In the library only some 1.3% were active in any assay of this set; here they are far more common.

SMILES	sdo1 growth	Yeast life ext	HMGR II inh	Yeast growth inh
CCOC(=O)c1[nH]c2cc3c(cc2c1NC(=O)CN1CCC2(CC1)OCCO2)OCO3	-0.25	-21.2	5.5	-9.9
Cc1cc(NC(=O)CCCn2cc([N+](=O)[O-])cn2)n(Cc2ccc(F)cc2)n1	·	·	7.2	·
O=c1c2c([N+](=O)[O-])cc([N+](=O)[O-])cc2sn1-c1ccc(Br)cc1	-1.23	-4.7	-0.5	44.9*
O=C(O)C/C=C(/NC(=O)OCc1ccccc1)C(=O)OCc1ccccc1	·	·	0.1	·
CCCC(=NCCc1c(C)[nH]c2ccccc12)C1=C(O)CC(c2ccccc2)CC1=O (centres undefined)	0.44	7.0	-0.4	-30.4
O=S(=O)(N/N=C/c1ccc(N2CCOCC2)cc1)c1ccc(Br)cc1	·	·	-1.8	·
O=C1C(=C(O)c2ccccc2)C(=O)c2ccccc21	0.44	42.0*	-1.4	-39.9
C#CCSc1nnc(CSc2nc3ccccc3s2)n1-c1ccccc1	-1.89	6.1	-2.4	-56.6
Nc1ccccc1C(=O)N1CCCC1	·	·	1.8	·
O=C(c1ccc(Cl)cc1)c1c[nH]c(C(=O)C(Cl)(Cl)Cl)c1	-2.29	-22.3	-1.5	83.9*
COc1ccc(N(C)C(=S)Nc2ccc3nc(C)c(C)nc3c2)cc1	-0.09	42.5*	-10.4	4.8
Cc1ccc(N2CCCn3c2cc(C)c(C#N)c3=O)cc1Cl	-0.93	·	-7.9	9.8
CCN(CC)Cc1c(O)c(Cl)cc2c(C)c(C)c(=O)oc12	1.67	87.6*	0.5	-65.6
COc1cc2c(cc1OC)CN(C(C)C(=O)N1CCc3ccccc31)CC2 (centres undefined)	-0.42	-9.1	19.2*	-19.8
Nc1c(Nc2ccccc2)c2ccccc2oc1=O	-0.33	-25.9	-6.7	48.1*
Fc1cccc2sc(Nc3nnc(-c4ccco4)o3)nc12	0.54	93.8*	-3.4	-46.0
C/C(=N/NC(=O)c1ccccc1)C1=C(O)CC(C)(C)CC1=O	·	·	-7.5	·
CCOC(=O)CSc1nc(C)c2cc(C)c(C)cc2n1	·	·	12.7*	·
O=C(Nc1ccc(Oc2ccccc2)cc1)c1ccc(Cn2c(=O)[nH]c3ccsc3c2=O)cc1	1.76	4.6	19.9*	-35.9
CCc1c(C(=O)Nc2cc(C)ccc2OC)[nH]c(C)c1C(C)=O	-2.13	-15.9	2.2	-52.3
CCCCCCOC(=O)Sc1nc2ccccc2o1	-2.04	-26.3	-2.3	81.0*
COC(=O)c1sc(=S)n(-c2cc(F)ccc2F)c1N	2.28	-4.4	-0.5	-14.5
CN1CCN(C2=Cc3ccc(Cl)cc3Sc3ccc(F)cc32)CC1	-2.01	·	-6.6	85.9*
COC(=O)c1nc2cc(C)ccn2c1F	-0.02	-7.1	-2.2	-2.4
O=C(O)CSc1nnc(CSc2nc3ccccc3s2)n1-c1ccccc1	·	·	10.7*	·
SMILES	sdo1 growth	Yeast life ext	HMGR II inh	Yeast growth inh
CC(=O)N1CCC2(CC1)C(C#N)=C(N)Oc1n[nH]c(C(F)(F)F)c12	0.9	-3.3	0.1	-21.6
O=c1c2cc(Br)ccc2nc(-c2ccc([N+](=O)[O-])cc2)n1O	·	·	-4.0	·
C=C(C)CN(CC)C(=O)COc1ccc(S(=O)(=O)Nc2ccc(OC)cc2)cc1	0.58	108.5*	-1.3	2.7
CCOc1cc(C2C3=C(CCCC3=O)Nc3ccc4ncccc4c32)ccc1O (centres undefined)	·	·	12.2*	·
CCOc1ccc(/C=C/C(=O)c2c(O)c3ccccc3oc2=O)cc1	0.05	80.3*	0.8	-71.3
CC1CCCCN1CCCNC(=O)c1cc(Br)c(Br)[nH]1 (centres undefined)	·	·	2.8	·
COc1cc(C2C3=C(CCCC3=O)Nc3ccc4ncccc4c32)ccc1O (centres undefined)	·	·	-2.8	·
O=C(NN=C1CCCCCC1)c1cccnc1	·	·	-2.4	·
Brc1ccc(-c2ccc(/C=N/Nc3nc4ccccc4[nH]3)o2)cc1	-1.75	-6.2	-6.6	1.7
CC(=O)Nc1ccc(C(=O)OCC(=O)N(Cc2ccccc2)C(C)(C)C)cc1	-0.28	53.6*	-4.4	-13.8
COc1ccc(/C=N/Nc2nc(Nc3ccccc3)nc(N3CCCC3)n2)cc1	·	·	11.2*	·
CC1(C)CC(C)(c2ccc(O)cc2O)N(c2cccc(Cl)c2)C(=S)N1 (centres undefined)	0.79	·	10.6*	-37.8
Cc1occc1C(=O)N/N=C/C(Br)=C/c1ccccc1	·	·	10.0*	·
C=CCn1c(=O)[nH]c2cc(C(=O)N3CCN(c4ccc(C(C)=O)cc4)CC3)ccc2c1=O	-0.22	55.3*	4.6	-45.8
Cc1cc(C)c(S(=O)(=O)c2ccccc2)c(OC(=O)c2c(F)cccc2F)n1	·	·	13.5*	·
O=C(C1c2ccccc2C(=O)N2CCc3ccccc3C12)N1CCN(Cc2ccccc2)CC1 (centres undefined)	0	-16.4	49.1*	-36.1
CN(C(=O)n1cnc2ccccc21)c1ccccc1	-0.14	1.7	-2.3	-14.5
Cc1cc(=O)[nH]c(N/N=C/c2ccc(N(C)C)cc2)n1	·	·	13.6*	·
CCOc1ccc(/C=C/C(=O)NCc2ccccc2)cc1	-0.05	-5.3	-3.8	-22.0
CC1(C)CC(=O)C2=C(C1)N(c1ccc(F)cc1)C(=O)C2(NC(=O)c1ccccc1)C(F)(F)F (centres undefined)	0.29	4.5	-3.2	-76.5
OC(CNCCc1ccc(C(F)(F)F)cc1)COc1ccc2ccccc2c1 (centres undefined)	-2	-10.0	0.3	62.6*
Cc1ccc(C(C[N+](=O)[O-])n2nc(C)cc2C)cc1 (centres undefined)	-2.5	18.7	-2.5	47.4*
O=C1OC(c2cccs2)=N/C1=C/c1ccc(-c2cccc(C(=O)O)c2)o1	·	·	16*	·
CCOc1ccc(CCNC(=O)Cn2ccc3ccccc3c2=O)cc1OCC	·	·	-6.9	·
COCCCn1c(SCc2nnc(-c3ccc(OC)c(OC)c3)o2)nnc1-c1ccncc1	-0.09	·	9.9*	-34.0
SMILES	sdo1 growth	Yeast life ext	HMGR II inh	Yeast growth inh
CCCCOCCCNC(=O)c1ccc(OCC)cc1	1.3	-15.7	10.3*	-9.7
O=C(O)/C=C/c1cn(Cc2ccccc2)nc1-c1ccccc1	-0.06	-13.6	-6.0	-42.9
CN1CCN(C(=O)CSc2ccc(C(F)(F)F)cc2[N+](=O)[O-])CC1	0.91	30.0*	-0.6	-17.3
Cc1ccc2nsnc2c1N	·	·	18.1*	·
CC1(C)Cc2nc(NCCN3CCOCC3)c(C#N)cc2CO1	0.49	-1.9	-1.1	-21.3
O=C(CCSCCc1ccccn1)Nc1ccccn1	0.41	-5.2	-1.0	-1.9
Cc1cc(C)nc(NCCC(=O)O)n1	·	·	-2.8	·
O=C(O)COc1ccc(=O)n(-c2ccccc2)n1	-1.25	-6.5	0.2	3.2
Cc1cc(N2CCN(Cc3cn(C)nc3-c3cccc(Cl)c3)CC2)cc(C)n1	·	·	6.0	·
Cc1cc(C)n(-c2ccc(C(=O)NC3CCCCC3)cc2)n1	·	·	-3.4	·
C=CCN1C(=O)C2C3CC(=O)C(c4ccccc43)C2C1=O (centres undefined)	·	·	-4.4	·
COCC(C)OC(=O)/C(C#N)=C\c1coc2ccc(C)cc2c1=O (centres undefined)	-0.74	5.3	-5.2	63.5*
O=Nc1c(O)n(Cc2ccc(Cl)c(Cl)c2)c2ccccc12	-2.47	-34.0	-3.1	87.3*
Cc1nnc(SCC(=O)NCC(=O)Nc2ccc(F)c(F)c2F)n1Cc1ccccc1	·	·	3.8	·
O=C(NNC(=O)C1CCN(S(=O)(=O)c2ccc(Cl)cc2)CC1)c1ccncc1	·	·	13*	·

Assay outcomes (PubChem)
